Experimental data reported in ChEMBL document CHEMBL2021842, “COMPARE analysis of the toxicity of an iminoquinone derivative of the imidazo[5,4-f]benzimidazoles with NAD(P)H:quinone oxidoreductase 1 (NQO1) activity and computational docking of quinones as NQO1 substrates” (Bioorg Med Chem, 2012).

Legend:
Format in all cases: functional
[1] = test system: SK-OV-3; test: Growth inhibition of human SKOV3 cells
In short: (§1)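 Part of the NCI DTP 60-cell-line panel. After the single-dose stage, cells were tested at five doses. Read-out is the GI50, the concentration giving 50% inhibition of cell growth, derived for each cell line.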

[2] = test system: NCI-H322M; test: Growth inhibition of human NCI-H322M cells; in short: as §1
[3] = test system: A549; test: Growth inhibition of human A549 cells
In short: (§2)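 NCI DTP 60-cell-line screen, second stage: five-dose testing across the human tumour panel. GI₅₀ taken as the concentration needed to inhibit cell growth by 50% in each cell line.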

[4] = test system: NCI-H522; test: Growth inhibition of human NCI-H522 cells; in short: as §1
[5] = test system: HCT-116; test: Growth inhibition of human HCT116 cells; in short: as §2
[6] = test system: BT-549; test: Growth inhibition of human BT549 cells assessed as cell growth at 10 uM relative to untreated control; details: read-out: Activity
In short: (§3)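 NCI DTP 60-cell-line screen, first stage: a single 10 µM dose of compound given to the human tumour panel. Result reported as percent growth relative to control, on a mean growth graph.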

[7] = test system: HCT-15; test: Growth inhibition of human HCT15 cells; in short: as §2
[8] = test system: SF-295; test: Growth inhibition of human SF295 cells; in short: as §1
[9] = test system: SW-620; test: Growth inhibition of human SW620 cells
In short: (§4)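 This is the second, five-dose stage of the NCI DTP 60-cell-line screen. GI50 is the concentration that inhibits cell growth by 50%, derived for each cell line.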

[10] = test system: NCI/ADR-RES; test: Growth inhibition of human NCI/ADR-RES cells; in short: as §1
[11] = test system: A498; test: Growth inhibition of human A498 cells; in short: as §2
[12] = test system: IGROV-1; test: Growth inhibition of human IGROV1 cells; in short: as §2
[13] = test system: MDA-MB-468; test: Growth inhibition of human MDA-MB-468 cells; in short: as §1
[14] = test system: SK-MEL-5; test: Growth inhibition of human SK-MEL-5 cells; in short: as §1
[15] = test system: K562; test: Growth inhibition of human K562 cells; in short: as §2
[16] = test system: OVCAR-5; test: Growth inhibition of human OVCAR5 cells; in short: as §1
[17] = test system: HT-29; test: Growth inhibition of human HT-29 cells; in short: as §2
[18] = test system: MCF7; test: Growth inhibition of human MCF7 cells; in short: as §1
[19] = test system: MOLT-4; test: Growth inhibition of human MOLT4 cells; in short: as §1
[20] = test system: M14; test: Growth inhibition of human M14 cells; in short: as §2
[21] = test system: OVCAR-3; test: Growth inhibition of human OVCAR3 cells; in short: as §1
[22] = test system: HL-60(TB); test: Growth inhibition of human HL-60(TB) cells
In short: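 NCI DTP NCI-60 screen, second stage: five-dose testing across 60 human tumour cell lines from nine tissue types. GI50 is the concentration that inhibits cell growth by 50%, obtained for each cell line.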

[23] = test system: EKVX; test: Growth inhibition of human EKVX cells; in short: as §2
[24] = test system: HOP-92; test: Growth inhibition of human HOP92 cells; in short: as §2
[25] = test system: UACC-62; test: Growth inhibition of human UACC62 cells; in short: as §4
[26] = test system: SR; test: Growth inhibition of human SR cells; in short: as §4
[27] = test system: SK-MEL-28; test: Growth inhibition of human SK-MEL-28 cells; in short: as §1
[28] = test system: UACC-257; test: Growth inhibition of human UACC257 cells; in short: as §4
[29] = test system: Malme-3M; test: Growth inhibition of human MALME-3M cells assessed as cell growth at 10 uM relative to untreated control; details: read-out: Activity; in short: as §3

Question: How did the GI50 [1] turn out when `N=C1c2nc3n(c2C(=O)c2nc4n(c21)CCCC4)CCCC3` was run?
Answer: 33.1 µM

Question: And the GI50 [2]?
Answer: 1.7 µM

Question: And the GI50 [3]?
Answer: 2.04 µM

Question: And the GI50 [4]?
Answer: 4.57 µM

Question: And the GI50 [5]?
Answer: 19.5 µM

Question: And the growth at 10 µM [6]?
Answer: -37.2%

Question: And the GI50 [7]?
Answer: 2.63 µM

Question: What about the GI50 [8] of the same molecule?
Answer: 1.74 µM

Question: And the GI50 [9]?
Answer: 3.72 µM

Question: What about the GI50 [10] of the same molecule?
Answer: 35.5 µM

Question: And the GI50 [11]?
Answer: 6.03 µM

Question: What about the GI50 [12] of the same molecule?
Answer: 42.7 µM

Question: What about the GI50 [13] of the same molecule?
Answer: 14.8 µM

Question: What about the GI50 [14] of the same molecule?
Answer: 1.2 µM

Question: What about the GI50 [15] of the same molecule?
Answer: 20.4 µM

Question: What about the GI50 [16] of the same molecule?
Answer: 2.63 µM

Question: And the GI50 [17]?
Answer: 2.75 µM

Question: What about the GI50 [18] of the same molecule?
Answer: 1.86 µM

Question: What about the GI50 [19] of the same molecule?
Answer: 38.9 µM

Question: What about the GI50 [20] of the same molecule?
Answer: 1.78 µM

Question: What about the GI50 [21] of the same molecule?
Answer: 20.4 µM

Question: What about the GI50 [22] of the same molecule?
Answer: 23.4 µM

Question: What about the GI50 [23] of the same molecule?
Answer: 25.1 µM

Question: What about the GI50 [24] of the same molecule?
Answer: 43.7 µM

Question: And the GI50 [25]?
Answer: 1.74 µM

Question: And the GI50 [26]?
Answer: 8.51 µM

Question: What about the GI50 [27] of the same molecule?
Answer: 2.09 µM

Question: What about the GI50 [28] of the same molecule?
Answer: 1.95 µM

Question: For `O=C1c2nc3n(c2C(=O)c2nc4n(c21)CCCC4)CCCC3`, which growth at 10 µM [29] is on record?
Answer: 79.6%
